# MsrA inh = inhibitors of bovine MsrA; AID 651718; inhibition, % at 15.5 µM; 360,000 tested, 0.75% active; purified bovine MsrA, absorbance read-out; in the data active = inhibition above about 4.5%
# proCasp7 act = counter-screen: procaspase-7 (human) activation; activation, % at 8.5 µM; P55210; 330,000 tested, 0.093% active; recombinant procaspase-7, Ac-DEVD-pNA absorbance 405 nm; D23A/D198A/D206A triple mutant, cannot self-cleave; scale: DMSO 0, 5 µM enzyme 100;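 active = percent activation above the screen-wide mean plus 3 SD, cut at about 25% in these data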
# Target sequence (P55210 whole entry D23A/D198A/D206A): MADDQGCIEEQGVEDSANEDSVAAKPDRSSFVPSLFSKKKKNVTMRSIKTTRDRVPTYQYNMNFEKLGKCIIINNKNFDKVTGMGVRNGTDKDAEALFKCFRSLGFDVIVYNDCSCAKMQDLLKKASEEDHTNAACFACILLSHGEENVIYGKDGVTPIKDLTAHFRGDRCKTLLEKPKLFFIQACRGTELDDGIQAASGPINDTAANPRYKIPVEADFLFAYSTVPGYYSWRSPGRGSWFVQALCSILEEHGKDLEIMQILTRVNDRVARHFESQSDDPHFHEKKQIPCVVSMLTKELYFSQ
#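 Replicates: singlicate. Assay system: Procaspase-7 triple mutant (PC-7 D3A). Signal: 405 nm absorbance of p-nitroaniline. Times: 1 h preincubation, 2 h reaction. Buffer or medium: Zinc-free HEPES pH 7.4 with 300 mM NaCl, 0.01% Triton X-100. Also added: DEVD-pNA substrate. Benchmarks: DMSO wells as 0%, DMSO with 5 µM added PC-7 as 100%.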
# bovine MsrA act = activators of bovine methionine sulfoxide reductase A; purified bovine MsrA, absorbance read-out; activation, % at 10.6 µM; 360,000 tested, 0.3% active; AID 602163; in the data active = activation above about 7.5%
# A1 inh = inhibitors of the anti-apoptotic protein A1, read as caspase activation; MEF A1-2A-BIM cells, Caspase-Glo 3/7 luminescence, 3 h; percent of clofoctol response, vehicle zero; caspase activation, % (concentration not given with the values); 330,000 tested, 0.066% active;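 active = over half of replicate activation scores above 10%, or exactly half above 10 with the replicate mean above 10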
# proCasp3 act = procaspase-3 (human) activation | 330,000 tested, 0.11% active | activation, % at 8.5 µM | recombinant procaspase-3 D3A, Ac-DEVD-pNA absorbance 405 nm | P42574;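 active = activation above the mean of all tested compounds plus 3 SD, cut at about 21% in these data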
# Target sequence (P42574 whole entry D9A/D28A/D175A): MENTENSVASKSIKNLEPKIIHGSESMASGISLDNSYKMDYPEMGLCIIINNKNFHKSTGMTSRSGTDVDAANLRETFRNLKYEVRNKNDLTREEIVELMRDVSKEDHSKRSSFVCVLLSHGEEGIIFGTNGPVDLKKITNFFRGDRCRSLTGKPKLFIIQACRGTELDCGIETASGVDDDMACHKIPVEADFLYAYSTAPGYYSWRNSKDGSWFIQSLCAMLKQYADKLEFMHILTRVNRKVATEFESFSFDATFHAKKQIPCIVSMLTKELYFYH
#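 Technique: 405 nm absorbance of p-nitroaniline, reads at 0 and 120 min; Test system: Procaspase-3 D3A mutant; Incubation: 1 h enzyme-compound preincubation, then 2 h substrate reaction, 25 °C; Repeats: singlicate, each compound tested once; Benchmarks: low control DMSO wells, high control DMSO plus 5 µM PC-3 D3A.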
# proCasp7 act trip = counter-screen for procaspase-3 activators: activators of human procaspase-7. shares compounds with proCasp3 act. recombinant procaspase-7, Ac-DEVD-pNA absorbance; asp23/198/206-to-Ala mutant, cannot self-cleave. 210 tested, under 10 active. activation, % at 8.5 µM;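 active = mean activation above a set limit taken from an earlier procaspase-7 screen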
# procasp3 conf = procaspase-3 (human) activation, confirmed; shares compounds with proCasp3 act; recombinant PC-3 D3A, Ac-DEVD-pNA absorbance 405 nm; 100% is higher-enzyme control; activation, % at 8.5 µM; 210 tested, 10% active;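 active = mean activation above a set limit carried over from the earlier primary screen, cut at about 22% in these data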
# PC3 dual counter = counter-screen for dual procaspase-3/7 activators: human procaspase-3 activation; activation, % at 8.5 µM; recombinant PC-3 D3A, Ac-DEVD-pNA absorbance 405 nm; aspartates 9, 28, 175 changed to alanine; 100% = enzyme control; shares compounds with proCasp7 act; 290 tested, under 10 active;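 active = mean percent activation across triplicates above a set limit taken from the earlier primary procaspase-3 screen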
# PC7 dual conf = confirmation of dual procaspase activators: human procaspase-7 activation; shares compounds with proCasp7 act; recombinant procaspase-7, Ac-DEVD-pNA absorbance 405 nm; D23A/D198A/D206A mutant that cannot self-cleave; activation, % at 8.5 µM; 290 tested, under 10 active;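 active = mean activation above a set limit carried over from the earlier primary screen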
# MsrA act confirm = bovine methionine sulfoxide reductase A activation confirmed; shares compounds with bovine MsrA act; purified bovine MsrA, absorbance read-out; activation, % at 10.6 µM; 1,000 tested, 12% active; AID 602270; in the data active = activation above about 4%;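 note: enzyme coupled to thioredoxin and thioredoxin reductase with NADPH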
# A number is an active result; – = inactive; · = no result given. Hits are enriched below; roughly 1.2% of the tested compounds scored in any of these assays.
SMILES,MsrA inh,proCasp7 act,bovine MsrA act,A1 inh,proCasp3 act,others
O=C(NCCN1CCC2(CC1)C(=O)NCN2c1ccccc1)c1cc(C(F)(F)F)ccc1C(F)(F)F,–,·,·,·,·,
CN(C)c1ccc(/C=C2/C(=O)NC(=O)N(Cc3ccco3)C2=O)cc1,–,–,–,–,–,
CC[n+]1c(/C=C/C=C/c2ccc(N(C)C)cc2)sc2ccccc21,–,–,–,–,39.1,proCasp7 act trip=–;procasp3 conf=–
CCOc1cc(/C=C2\C(=O)NC(=O)N(C)C2=O)cc([N+](=O)[O-])c1O,–,–,–,–,–,
O=C(NCCN1CCC2(CC1)C(=O)NCN2c1ccccc1)c1ccc(F)cc1F,–,·,·,·,·,
CC(=O)OC(C)(C)/C=C/C(=O)C(C)(O)C1[C@H](O)C[C@@]2(C)C3CC=C4C(CC[C@@H](O)C4(C)C)[C@]3(CO)C(=O)C[C@]12C (stereo not given in full),–,–,–,11.1,–,
CCOc1cc(C=O)ccc1O,4.6,–,–,·,–,
OC1CN2CCCC(O)C2C1O (stereo not given),–,·,·,·,·,
CC1=NCCc2c1[nH]c1cc(O)ccc21,–,–,–,–,–,
c1ccc2c(c1)-c1cccc3cccc-2c13,–,–,–,–,–,
Cc1cccc2nc(-c3ccccc3)c(-c3ccc(CN4CCC(n5c(=O)[nH]c6cc(Cl)ccc65)CC4)cc3)nc12,–,·,·,·,·,
CCOc1ccc(-n2c(-c3cccs3)nc3ccccc3c2=O)cc1,–,–,–,–,–,
CCc1cc(OC)c(CCN)cc1OC,–,·,·,·,·,
Cc1ccc(-n2c(O)c(C=NCCN3CCNCC3)c(=O)[nH]c2=S)cc1,4.6,–,–,–,–,
Cc1ccc(-c2nc3ccccc3c(=O)n2-c2cccc(C)n2)cc1,–,–,–,–,44.4,proCasp7 act trip=–;procasp3 conf=–
COCCOC(=O)c1c(N)n(Cc2ccccc2)c2nc3ccccc3nc12,–,–,–,–,–,
CCCCn1c(N)c(C(=O)NCc2cccs2)c2nc3ccccc3nc21,–,–,–,–,46.4,proCasp7 act trip=–;procasp3 conf=–
COc1ccc(Cn2c(O)c(/C=N/NC(=O)c3ccccc3)c(=O)[nH]c2=O)cc1,4.5,–,–,–,–,
COC(=O)C1=C(c2ccc(OC(F)(F)F)cc2)C[C@@H]2CC[C@H]1N2C(=O)NCCOc1ccc(OC)cc1,10.0,–,–,–,–,
CCOC(=O)c1c(C=O)c2ccccc2n1Cc1ccccc1F,4.6,–,–,–,–,
CN(C)c1ccc(/C=C/C=C/c2sc3ccccc3[n+]2C)cc1,–,–,–,–,–,
O=C(CCN1CCOCC1)NCC(=O)Nc1ccc(Br)cc1C(=O)c1ccccc1,–,–,7.8,–,–,MsrA act confirm=–
N#Cc1ccc2nc(-c3ccc(CN4CCC(n5c(=O)[nH]c6cc(Cl)ccc65)CC4)cc3)c(-c3ccccc3)nc2c1,–,·,·,·,·,
C/C1=C\[C@@H](C)C/C=C/[C@H]2[C@@H]3O[C@]3(C)[C@@H](C)[C@H]3[C@H](Cc4c[nH]c5ccccc45)NC(=O)[C@]32C(=O)/C=C/C(=O)[C@@H]1O,·,–,8.1,10.6,–,
CCN(CC)c1ccc(/C=C2/C(=O)NC(=O)N(Cc3ccco3)C2=O)cc1,4.6,–,–,–,–,
SMILES,MsrA inh,proCasp7 act,bovine MsrA act,A1 inh,proCasp3 act,others
O=C(NCCN1CCC2(CC1)C(=O)NCN2c1ccccc1)c1ccc(Cl)c(Cl)c1,–,·,·,·,·,
CC(C)C(CN1CCC(C)(c2cccc(O)c2)[C@@H](C)C1)NC(=O)C1Cc2ccc(O)cc2CN1 (stereo not given in full),–,·,·,·,·,
O=C(NC1CCCCC1)N1Cc2ccc(Br)cc2-n2nncc2C1,–,·,·,·,·,
CCOC(=O)CC1=C(C(=O)OCC)C2(C(=O)Nc3ccccc32)C(C#N)=C(N)O1 (stereo not given),–,–,–,6.5,–,
O=C(N/N=C/c1c(O)n(Cc2ccccc2)c(=O)[nH]c1=O)c1ccccc1O,4.6,–,–,–,–,
C[C@H]1CNCCN1c1ccc(N2CC[C@@H](O)C2)c(C#N)c1,–,·,·,·,·,
Nc1c(C(=O)NCc2ccco2)c2nc3ccccc3nc2n1Cc1ccccc1,–,45.8,–,–,–,PC3 dual counter=–;PC7 dual conf=–
O=C(Nc1ccccc1)N1Cc2cc(Br)ccc2-n2nncc2C1,–,·,·,·,·,
c1ccc2c(c1)[IH]c1ccccc1-2,84.9,·,–,·,·,
COCCCn1c(N)c(C(=O)NCCC(C)C)c2nc3ccccc3nc21,–,–,–,–,31.8,proCasp7 act trip=–;procasp3 conf=–
CCn1nc(-c2cccs2)nc2c(=O)n(C)c(=O)nc1-2,·,·,58.8,·,·,
CC(=O)C1C2c3ccccc3OC1(C)N=c1s/c(=C/c3cnn(C)c3)c(=O)n12 (stereo not given),8.1,–,–,–,–,
Cc1ccc2nc(-c3ccc(CN4CCC(n5nnc6ccccc65)CC4)cc3)c(-c3ccccc3)nc2c1,–,·,·,·,·,
COC(=O)C1=C(c2ccc(OC(F)(F)F)cc2)C[C@@H]2CC[C@H]1N2C(=O)NCCNC(C)=O,–,–,–,–,–,
C=C(COC(C)=O)CC1CC(O)[C@]2(C)OC3CC4OC5C[C@]6(C)O[C@]7(C)CCC8OC9C[C@]%10(C)OC%11C(C)=CC(=O)OC%11CC%10OC9C[C@@H](C)C8OC7CC6O[C@]5(C)C/C=C\C4OC3CC2O1 (stereo not given in full),·,·,9.7,·,·,
CS(=O)(=O)N1Cc2cc(Br)ccc2-n2nncc2C1,–,·,·,·,·,
COc1ccc(Cn2c(O)c(/C=N/NC(=O)c3ccncc3)c(=O)[nH]c2=O)cc1,–,–,–,–,–,
COc1ccc2c3c([nH]c2c1)C(C)=NCC3,–,–,10.8,–,–,
O=[N+]([O-])c1ccc(NCCCN2CCOCC2)nc1,4.6,–,–,–,–,
CC(=O)OC(C)(C)/C=C/C(=O)[C@](C)(O)[C@H]1[C@H](O)C[C@@]2(C)[C@@H]3CC=C4[C@H](C[C@H](O)C(=O)C4(C)C)[C@]3(C)C(=O)C[C@]12C,·,·,–,·,·,
CCCOC(=O)c1c(N)n(Cc2cccs2)c2nc3ccccc3nc12,–,–,–,–,47.6,proCasp7 act trip=–;procasp3 conf=–

# Compound activity from PubChem BioAssay.
